Test results as given in ChEMBL document CHEMBL1145955, “Synthesis, anti-HIV activity, and molecular mechanism of drug resistance of L-2',3'-didehydro-2',3'-dideoxy-2'-fluoro-4'-thionucleosides” (J Med Chem, 2003).

Legend:
CCRF-CEM = test: Evaluated in vitro for their potential toxic effects human CEM cells; assay type: functional, cell-based
Outline: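 CEM T-lymphoblastoid cells in log phase, 2.5 × 10³ cells/well, were exposed to 10-fold serial drug dilutions for 4 days at 37 °C, 5% CO₂. Viability was read by MTT (overnight dye, 5 h solubilization, 570 nm). IC50 was determined by the median-effect method.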

[1] = Evaluated in vitro for their potential toxic effects on uninfected PHA-stimulated human PBM cells; assay type: functional, cell-based
Outline: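 Uninfected PHA-stimulated PBM cells from healthy seronegative donors (Ficoll-Hypaque) were plated at 5 × 10⁴ cells/well with 10-fold serial drug dilutions for 5 days at 37 °C, 5% CO₂. The MTT readout was taken at 570 nm after overnight dye and 5 h solubilization. IC50 came from median-effect curves.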

[2] = system: Human immunodeficiency virus 1; test: (§1) In vitro anti-HIV activity was determined in PBM cells infected with HIV-1; assay type: functional, organism-based; settings: Human immunodeficiency virus 1, PBMC
Outline: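 PHA-stimulated (2-3 days) human PBM cells from healthy seronegative donors, infected in bulk for 1 h with HIV-1 LAI (100 TCID50/1 × 10⁷ cells in flasks or 200 TCID50/6 × 10⁵ cells/well). Infected cells went onto 10-fold serial compound dilutions in RPMI-1640 with 16% FBS, DEAE-dextran and IL-2, 5 days at 37 °C. Virion-pelleted supernatant RT activity was measured by poly(rA)·oligo(dT)/³H-TTP incorporation (37 °C, 2 h). EC50/EC90 came from median-effect curves.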

Vero = test: Evaluated in vitro for their potential toxic effects against Vero cells; assay type: functional, cell-based; settings: Chlorocebus sabaeus
Outline: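 Log-phase Vero cells were seeded at 5 × 10³ cells/well in 10-fold serial drug dilutions and incubated 3 days at 37 °C, 5% CO₂. MTT dye was added overnight, then solubilized for 5 h and read at 570 nm. IC50 was taken from median-effect concentration-response curves.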

[3] = as §1; settings: Homo sapiens, PBMC
[4] = system: Human immunodeficiency virus 1; test: Antiviral activity was determined against lamivudine-resistant mutant M184V strain; assay type: functional
Outline: (§2)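 Molecular clones HIV-1 xxBru (wild type) and HIV-1 M184Vpitt infected PHA-stimulated human PBM cells in bulk for 1 h. Cells were cultured with 10-fold serial compound dilutions, 5 days, 37 °C, 5% CO2. Read-out was supernatant RT activity with ³H-TTP incorporation. EC50 and EC90 were taken from concentration-response curves by the median effect method. Fold increase = EC90(M184V)/EC90(xxBru).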

[5] = system: Vero (Chlorocebus sabaeus); test: Evaluated in vitro for their potential toxic effects against Vero cells
[6] = Fold increase was determined from the ratio of EC90 (HIV-1M184V) / EC90 (HIV-1xxBRU); assay type: functional; outline: as §2
[7] = system: Human immunodeficiency virus 1; test: Antiviral activity was determined against WT (HIV-1xxBRU); assay type: functional
Outline: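 Molecular infectious clone HIV-1 xxBru was used to infect PHA-stimulated human PBM cells in bulk for 1 h (100 TCID50/1 × 10⁷ cells or 200 TCID50/6 × 10⁵ cells/well). Cells were cultured 5 days at 37 °C with 10-fold serial compound dilutions. Readout was supernatant RT activity, with ³H-TTP incorporation on poly(rA)·oligo(dT). EC50 was derived by the median-effect method.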

Compound: Nc1nc(O)c2ncn([C@H]3S[C@@H](CO)C=C3F)c2n1
- IC50 (CCRF-CEM): 41.5 µM
- IC50 [1]: > 100 µM
- EC50 [2]: 43.5 µM
- IC50 (Vero): 66.4 µM

Compound: O=c1ccn([C@H]2S[C@@H](CO)C=C2F)c(=O)[nH]1
- IC50 (CCRF-CEM): > 100 µM
- IC50 [1]: > 100 µM
- EC50 [2]: > 100 µM
- IC50 (Vero): > 100 µM

Compound: Nc1ncnc2c1ncn2[C@H]1S[C@@H](CO)C=C1F
- IC50 (CCRF-CEM): > 100 µM
- IC50 [1]: > 100 µM
- EC50 [2]: 1.7 µM
- IC50 (Vero): > 100 µM

Compound: Cc1cn([C@H]2C[C@H](N=[N+]=[N-])[C@@H](CO)O2)c(=O)[nH]c1=O [ZIDOVUDINE]
- IC50 (CCRF-CEM): 29 µM
- IC50 [1]: > 100 µM
- IC50 (Vero): 14.3 µM
- EC50 [3]: 0.004 µM

Compound: OC[C@H]1C=C(F)[C@@H](n2cnc3c(O)ncnc32)S1
- IC50 (CCRF-CEM): > 100 µM
- IC50 [1]: > 100 µM
- EC50 [2]: 15.5 µM
- IC50 (Vero): > 100 µM

Compound: Cc1cn([C@H]2S[C@@H](CO)C=C2F)c(=O)[nH]c1=O
- IC50 (CCRF-CEM): > 100 µM
- IC50 [1]: > 100 µM
- EC50 [2]: > 100 µM
- IC50 (Vero): > 100 µM

Compound: Nc1nc(=O)n([C@H]2S[C@@H](CO)C=C2F)cc1F
- IC50 (CCRF-CEM): > 100 µM
- IC50 [1]: > 100 µM
- EC50 [2]: 0.15 µM
- IC50 (Vero): > 100 µM

Compound: Nc1ccn([C@H]2S[C@@H](CO)C=C2F)c(=O)n1
- IC50 (CCRF-CEM): > 100 µM
- EC90 [4]: > 100 µM
- IC50 [1]: > 100 µM
- EC50 [2]: 0.12 µM
- IC50 [5]: > 100 µM
- FI [6]: > 100
- EC90 [7]: 1.4 µM
